Shown are actives, neighbours in structure and some others; about 4.1% of the full set was active somewhere.
ROMK primary = modulates human ROMK potassium channel activity | P48048 | Tet-inducible ROMK, thallium flux fluorescence; actives lie on both sides | B-score at 10 µM | actives 2% (n = 130,000) | AID 1918;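 active = signal ratio slope over the read window, or its plate-corrected B-score, at least 3 SD from the plate mean, either direction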;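 note: B-score of the F/F0 ratio slope over 7 to 12 s after thallium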
Target sequence (P48048 whole entry, looked up): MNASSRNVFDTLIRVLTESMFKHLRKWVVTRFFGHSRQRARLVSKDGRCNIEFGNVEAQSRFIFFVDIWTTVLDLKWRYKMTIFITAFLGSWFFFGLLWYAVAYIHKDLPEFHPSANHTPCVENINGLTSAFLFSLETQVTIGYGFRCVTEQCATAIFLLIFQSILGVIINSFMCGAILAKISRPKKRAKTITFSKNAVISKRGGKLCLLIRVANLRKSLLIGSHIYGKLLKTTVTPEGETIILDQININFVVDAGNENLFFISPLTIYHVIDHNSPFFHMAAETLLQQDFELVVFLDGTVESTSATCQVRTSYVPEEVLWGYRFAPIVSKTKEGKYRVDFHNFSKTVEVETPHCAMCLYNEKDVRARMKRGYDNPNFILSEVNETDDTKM
DTT redox prof = compounds producing H2O2 with reducing agent – biochemical, NIH compound library profiling, artefact control for MLSCN library redox annotation, primary screen; DTT-dependent redox cycling H2O2, phenol red/HRP absorbance; 100% = 100 µM peroxide control, 0% = buffer; activation, % at 10 µM; actives 0.03% (n = 200,000); AID 878;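 active = activation of at least 50% relative to the plate's high and low controls in the primary single-dose screen; inactive = activation below 50%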;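 note: compound incubated with DTT at 0.8 mM final as the reducing agent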
Autophagy mod = alters autophagy in cells; MEF GFP-LC3 puncta imaging; test concentration mostly 10 µM; calls only at 10 µM (by protocol); actives 0.98% (n = 190,000);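 active = percentage of spot-positive cells more than 3 SD above its plate mean, without a fluorescence outlier flag or 80% toxicity; inconclusive = no clear call, values can overlap the other calls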
KCC2 mod = modulators of human KCC2 chloride dependent transport. KCC2 cells, thallium flux FluoZin-2 fluorescence. Q9H2X9. AID 1456. actives 2.2% (n = 190,000). B-score of Tl+ flux slope (higher = more flux/activation; lower = inhibition) at 10 µM;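 active = thallium flux slope and its plate-corrected score both differing from the plate sample mean at a set confidence after two filtering rounds, in either direction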;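 note: slope of fluorescence scaled to starting intensity during 10 to 20 s after thallium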
Dynein transport = dynein cargo transport inhibition | 3617.4 mouse cells, GR-EGFP nuclear translocation imaging; test concentration mostly 20 µM; stimulated with dexamethasone, 1 µM; active compounds read low | z-score, hits read low | actives 0.47% (n = 220,000) | AID 1381;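 active = plate z-score of nuclear minus cytoplasmic receptor signal below a set negative limit, without overly bright fluorescence or cell loss, cut at about -3.5 in these data, passing the limit was not always enough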;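 note: z-score of nuclear minus cytoplasmic ring GR-EGFP intensity difference per well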
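Buffer or medium: tet-free, stripped-serum medium; reagent: dexamethasone at 1.0 µM final, 30 min; incubation: 48 h induction, 1 h compound, 30 min dex at 37 °C; measured by: formaldehyde fixation, Hoechst nuclear stain, 10x automated fluorescence imaging; read-out: nuclear-to-cytoplasmic GR-EGFP distribution per well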
KCC2 secondary = KCC2 (human) modulation, secondary assay; shares compounds with KCC2 mod; HEK293-KCC2, thallium flux, FluoZin2 fluorescence; active compounds read high; normalised thallium flux (F/F0 slope) at 10 µM; actives 15% (n = 3,700);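 active = thallium flux slope above the same plate's solvent-only control mean plus 3 SD; inconclusive = the two replicate wells disagree; inactive = no significant difference from solvent-only control wells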
KCC2 bumet counter = thallium flux despite bumetanide block in KCC2 cells, secondary assay 3. normalized thallium flux at 10 µM. actives 49% (n = 3,700). shares compounds with KCC2 mod. HEK293-KCC2 + bumetanide/ouabain, thallium flux FluoZin2; active compounds read high. AID 1714;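 active = thallium entry rate above the same plate's blocked-transporter control wells by more than 3 SD; inconclusive = the two repeat wells disagree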;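 note: raw slope of fluorescence over initial fluorescence between 10 and 20 s after thallium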
KCC2 sec2 = KCC2 (human) modulation, second secondary assay; HEK293-KCC2, thallium flux FluoZin2 fluorescence; actives lie on both sides; F/F0 rise rate, 10–20 s post-thallium; actives 23% (n = 3,700); AID 1715; normalized thallium flux at 10 µM; shares compounds with KCC2 mod;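 active = thallium flux slope more than 3 SD above or below the plate's solvent-only control mean, mostly below; inconclusive = the two repeat wells disagreed; inactive = no significant shift from solvent-only controls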
HEK counter1 = acts in parental HEK cells, KCC2 counter-screen; shares compounds with KCC2 mod; HEK293 parental cells, thallium flux FluoZin2, ouabain; baseline-ratio fluorescence slope, 10–20 s after thallium; thallium flux rate (normalised fluorescence) at 10 µM; actives 46% (n = 3,700); AID 1716;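 active = thallium flux rate significantly above the same plate's solvent-only control wells, beyond their mean plus 3 SD; inconclusive = the two replicate wells gave conflicting results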
KCC2 retest ouab = KCC2 (human) modulation, ouabain retest; shares compounds with KCC2 mod; HEK293-KCC2, thallium flux FluoZin2 fluorescence; bidirectional: low = inhibitor, high = activator; raw Tl+ flux slope (below DMSO = inhibition, above = activation) at 10 µM; actives 48% (n = 3,700); AID 1717;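 active = thallium flux slope beyond 3 SD from same-plate DMSO control mean in most replicates, usually higher, sometimes lower; inconclusive = repeat tests gave conflicting results; inactive = no significant difference from controls in most replicates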;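 note: slope of initial-normalized fluorescence between seconds 10 and 20 after thallium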
HEK293 Tl flux2 = counter-screen for KCC2 modulators: effect in parental HEK293 cells | thallium flux slope at 10 µM | thallium flux FluoZin-2 fluorescence slope | shares compounds with KCC2 mod | actives 33% (n = 3,700);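 active = thallium flux slope above the same plate's solvent-control mean plus 3 SD in both duplicate wells; inconclusive = duplicate wells that disagreed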;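 note: run without ouabain in cells lacking the KCC2 cotransporter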
Numbers stand for hits.

How did CN1C(C(=O)NCc2ccccc2)CC2Cn3c(nc4cc(Cl)c(Cl)cc43)C21 (stereo unspecified) do in these assays?
KCC2 mod: -3.2; Dynein transport: inactive; KCC2 secondary: inactive; KCC2 bumet counter: inactive; KCC2 sec2: 0.0225; HEK counter1: inactive; KCC2 retest ouab: inactive; HEK293 Tl flux2: inactive

What do the screens show for `CSc1cccc(NC(=O)c2ccco2)c1`?
DTT redox prof: inactive; Autophagy mod: inactive; KCC2 mod: inactive; Dynein transport: inactive

How did CC(C)(C)n1nnnc1C(c1ccncc1)N1CCN(C2CCCCC2)CC1 (stereo unspecified) do in these assays?
DTT redox prof: inactive; Autophagy mod: inactive; KCC2 mod: inactive; Dynein transport: inactive

Results for COCCNc1cc(N)c([N+](=O)[O-])cc1[N+](=O)[O-] ?
DTT redox prof: inactive; Autophagy mod: inactive; KCC2 mod: inactive; Dynein transport: inactive

How did Cc1cccc(C)c1OCCNC(=O)C(=O)NCc1ccco1 do in these assays?
ROMK primary: inactive; DTT redox prof: inactive; Autophagy mod: inactive; KCC2 mod: inactive; Dynein transport: inactive

Results for CCOC(=O)c1[nH]c2ccccc2c1NC(=S)Nc1ccccc1 ?
ROMK primary: inactive; DTT redox prof: inactive; Autophagy mod: inactive; KCC2 mod: inactive; Dynein transport: inactive

How did O=C(Nc1cccc(NC(=O)c2cccnc2Cl)c1)c1ccco1 do in these assays?
DTT redox prof: inactive; Autophagy mod: inactive; KCC2 mod: inactive; Dynein transport: inactive

What do the screens show for `O=C(C1CCCN(S(=O)(=O)c2cccc3nsnc23)C1)N1CCc2ccccc2C1` (stereo unspecified)?
ROMK primary: inactive; DTT redox prof: inactive; Autophagy mod: inactive; KCC2 mod: -3.16; Dynein transport: inactive; KCC2 secondary: inactive; KCC2 bumet counter: inactive; KCC2 sec2: inactive; HEK counter1: inactive; KCC2 retest ouab: inactive; HEK293 Tl flux2: inactive

What do the screens show for `Cc1onc(-c2ccccc2)c1NC(=O)N(CCC#N)Cc1ccccc1`?
KCC2 mod: inactive; Dynein transport: inactive

What do the screens show for `COCCNC(=O)NC(=O)CN1CCN(C(c2ccccc2)c2ccccc2)CC1`?
ROMK primary: inactive; DTT redox prof: inactive; Autophagy mod: inactive; KCC2 mod: inactive; Dynein transport: inactive

Results for Cc1ccc(-c2cc(=O)c3cc(F)ccc3[nH]2)cc1 ?
ROMK primary: inactive; DTT redox prof: inactive; Autophagy mod: inactive; KCC2 mod: inactive; Dynein transport: inactive

What do the screens show for `O=C(NC(=S)Nc1ccccc1[N+](=O)[O-])c1ccco1`?
ROMK primary: inactive; DTT redox prof: inactive; Autophagy mod: inactive; KCC2 mod: 25.4; Dynein transport: inactive; KCC2 secondary: 0.0171; KCC2 bumet counter: 0.077; KCC2 sec2: inactive; HEK counter1: 0.0321; KCC2 retest ouab: 0.0645; HEK293 Tl flux2: 0.0161

Results for COc1ccc(COc2ccccc2C(=O)NCc2ccccc2)cc1F ?
ROMK primary: inactive; DTT redox prof: inactive; Autophagy mod: inactive; KCC2 mod: inactive; Dynein transport: inactive

How did Cc1ccccc1C(=O)Nc1nnc(-c2ccc(F)cc2)o1 do in these assays?
DTT redox prof: inactive; Autophagy mod: inactive; KCC2 mod: 7.32; Dynein transport: inactive; KCC2 secondary: 0.0129; KCC2 bumet counter: 0.024; KCC2 sec2: inactive; HEK counter1: 0.0156; KCC2 retest ouab: inactive; HEK293 Tl flux2: inconclusive

What do the screens show for `Cn1c(=O)cc(SCC(=O)Nc2ccccn2)c2ccccc21`?
DTT redox prof: inactive; Autophagy mod: inactive; KCC2 mod: inactive; Dynein transport: inactive

What do the screens show for `CCOC(=O)c1cnc(-c2cccc(OC)c2)[nH]c1=O`?
DTT redox prof: inactive; Autophagy mod: inactive; Dynein transport: inactive; KCC2 secondary: inactive; KCC2 bumet counter: inconclusive; KCC2 sec2: inactive; HEK counter1: inactive; KCC2 retest ouab: inactive; HEK293 Tl flux2: inactive

How did Cc1ccc(-n2c(C)nnc2SCC(=O)NNC(=O)c2ccco2)cc1 do in these assays?
ROMK primary: inactive; DTT redox prof: inactive; Autophagy mod: inactive; KCC2 mod: inactive; Dynein transport: inactive

Results for O=C(CC1CCCCC1)NCc1nc(-c2ccccc2)no1 ?
ROMK primary: inactive; KCC2 mod: inactive; Dynein transport: inactive

How did CCCn1c(N)c(C(=O)CSc2nnc(Cc3ccccc3)o2)c(=O)n(C)c1=O do in these assays?
DTT redox prof: inactive; Autophagy mod: inactive; KCC2 mod: -8.8; Dynein transport: inactive; KCC2 secondary: inactive; KCC2 bumet counter: inactive; KCC2 sec2: 0.02; HEK counter1: inactive; KCC2 retest ouab: 0.015; HEK293 Tl flux2: inactive

What do the screens show for `C=CCC(O)(CC=C)C(C)N` (stereo unspecified)?
ROMK primary: inactive; DTT redox prof: inactive; Autophagy mod: inactive; KCC2 mod: inactive; Dynein transport: inactive

Results for O=C(NC(=S)Nc1cccc2ncccc12)c1ccccc1 ?
ROMK primary: inactive; DTT redox prof: inactive; Autophagy mod: inactive; KCC2 mod: 4.47; Dynein transport: inactive; KCC2 secondary: inactive; KCC2 bumet counter: 0.00996; KCC2 sec2: inactive; HEK counter1: 0.0111; KCC2 retest ouab: inactive; HEK293 Tl flux2: inconclusive

What do the screens show for `CCOC(=O)c1ccccc1NC1OC(=O)c2ccccc21` (stereo unspecified)?
ROMK primary: inactive; DTT redox prof: inactive; Autophagy mod: inactive; KCC2 mod: -3.9; Dynein transport: inactive; KCC2 secondary: inconclusive; KCC2 bumet counter: inactive; KCC2 sec2: inactive; HEK counter1: inconclusive; KCC2 retest ouab: inactive; HEK293 Tl flux2: inconclusive

Screening data: PubChem, several laboratories
